Screening data (PubChem BioAssay)
b-catenin transl: alters nuclear translocation of beta-catenin in HeLa cells; immunofluorescence imaging; AID 1665; 0.3% of 190,000 active; nuclear translocation activity, % at 5 µM;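 active = nuclear translocation activity above 50% at 5 µM, with a well cell count of 50 or more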;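 note: per-cell ratio of nuclear to cytoplasmic median beta-catenin stain intensity; plate controls were DMSO negative control for no effect and GSK-3 inhibitor IX positive control for full effect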
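Technique: fluorescence imaging of beta-catenin antibody stain plus DAPI / Material: human HeLa cell line / Incubation: compound treatment 24 h, 37°C, 5% CO2 / Read-out basis: % activation of per-cell nuclear versus cytoplasmic median beta-catenin signal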
Insulin prom up: MIN6 insulin promoter up-regulation | MIN6 insulin promoter-GFP reporter, high-content imaging; active compounds read high | z-score at 5 µM | 0.3% of 190,000 active;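 active = z-score above 3 at 5 µM with at least 500 cells counted in the well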
Tb hexokinase: T. brucei hexokinase 1 inhibition | AID 1430 | inhibition, % at 10 µM | 0.11% of 220,000 active | recombinant TbHK1, G6PDH-coupled NADH A340;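 active = inhibition of 50% or more in the single-dose primary screen; inactive = inhibition below 50%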
MT stabilizer: microtubule stabilization, imaging screen; HeLa tubulin immunostaining HCS, 24 h; share of cells brighter than vehicle mean+2SD; 0.83% of 200,000 active; % tubulin-high responders, % at 10 µM;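 active = plate Z-score above 3 for both tubulin-high and condensed-nucleus cell shares, with cell loss under 80%, at 10 µM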;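 note: anti alpha tubulin signal scored within the nucleus-defined area of each cell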
Autophagy HCS: modulators of autophagy. MEF GFP-LC3 puncta imaging; test concentration mostly 10 µM. calls only at 10 µM (by protocol). 0.98% of 190,000 active. AID 463193;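 active = percentage of spot-positive cells more than 3 SD above its plate mean, without a fluorescence outlier flag or 80% toxicity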;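 note: spot-positive cell cutoff set from DMSO-treated cells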
The depositor's hits bear a star; i = inactive; . = no result given; + = active, no number. Compounds with a hit are over-represented: about 1.9% of the library has one in this group of screens.

SMILES	b-catenin transl	Insulin prom up	Tb hexokinase	MT stabilizer	Autophagy HCS
CCOC(=O)C1(Cc2ccc(Cl)cc2)CCN(C(=O)c2cnc(C)cn2)CC1	1	0.27	-15	.	.
Cc1nc(Cl)sc1C(=O)O	-2	2.2	55*	5	i
CC(C)CCN1CCN(Cc2cccc3cccnc23)CC1CCO (configuration not stated)	-1	-0.49	10	2	i
CCC(=O)N1CCN(c2ccc(NC(=S)NC(=O)C(C)C)cc2)CC1	-1	-0.19	-1	2	+
O=C1NC(=Nc2ccccc2)S/C1=C\c1cccn1-c1ccccc1	10	.	-19	21*	i
O=C(/C=C/c1ccco1)Nc1sc2c(c1C(=O)O)CCC2	2	-0.8	5	2	i
COc1ccc(OC)c(NC(=O)CSc2nc3ccccc3c3nc4ccccc4n23)c1	-1	0.11	-11	5	i
O=C(Nc1nc2ccc([N+](=O)[O-])cc2s1)C1CCCO1 (configuration not stated)	1	0.16	-22	3	+
CCC(=O)NC(c1ccc(N(C)C)cc1)c1c(O)ccc2ccccc12 (configuration not stated)	0	0.31	-7	3	i
COc1cccc(C2=NOC(C(=O)NCc3ccco3)C2)c1 (configuration not stated)	.	.	-5	10	i
COc1cc(S(=O)(=O)n2c(C)nc3ccccc32)ccc1F	.	.	-1	28*	i
CCn1c(/C=C2/C(=O)N(C)c3ccccc32)nc2ccccc2c1=O	0	-0.27	-16	2	i
CCOc1cccc2cc(-c3nnc(NCc4ccco4)s3)c(=O)oc12	-1	-0.34	-9	2	i
C/C(CC1CC2=C(CC1(C)C)C(C)(C)CCC2)=N\NC(N)=S (configuration not stated)	.	-0.88	7	1	+
COc1cc(NC(=O)c2cccc(Br)c2)nc(OC)n1	2	1.7	-1	1	i
COc1ccc(NC(=O)c2ccc(F)cc2)cc1S(=O)(=O)Nc1cc(C)ccc1Br	1	.	13	16*	i
CCOC(=O)/C=c1\s/c(=C\c2ccccc2C)c(=O)n1CC(=O)NCc1ccc2c(c1)OCO2	5	-0.15	-6	22*	i
O=C(CCCN1C(=O)c2ccccc2C1=O)NC1=NCCS1	0	0.58	3	2	+
COCc1cc(=O)[nH]c(SCCS(=O)(=O)c2ccc(Cl)cc2Cl)n1	-3	-0.08	-3	.	.
CC1=Nc2cc(C(=O)NCc3ccco3)ccc2Sc2ccc(C)cc21	73*	-0.42	21	4	i
COC(=O)c1sc(N)c(C(=O)OC)c1COC(=O)c1c(C)noc1C	24	-0.35	-21	56*	i
COCCn1cnnc1SCC(=O)Nc1sccc1C(N)=O	-2	0.13	-3	2	i
COc1cc(C2CC(=O)N(c3ccc(C)cc3)C(=O)C2)cc(OC)c1OC	75*	0.06	-8	.	.
Cc1c(CN2CCc3c([nH]c4ccccc34)C2CC(C)C)cnn1C (configuration not stated)	0	.	5	2	i
O=C(N/N=C/c1c[nH]c2ccc(Br)cc12)c1ccc2c(c1)OCO2	73*	0.74	-23	44*	i
SMILES	b-catenin transl	Insulin prom up	Tb hexokinase	MT stabilizer	Autophagy HCS
Cc1cccc(N/C=C/c2onc(C)c2[N+](=O)[O-])c1	-4	0.83	-5	2	+
Cc1c(C(=O)Nc2nccs2)sc2nc(-c3cccs3)cc(C(F)(F)F)c12	0	-1.4	-16	4	i
O=C(Nc1ccccc1N1CCOCC1)c1ccc2c(c1)OCO2	0	-0.2	-5	2	i
NC(=O)c1ccsc1NC(=O)C1CCCN1S(=O)(=O)c1ccc(Cl)cc1 (configuration not stated)	1	0.73	-5	2	i
CN(Cc1cn(-c2ccccc2)nc1-c1ccc2c(c1)OCO2)Cc1nccn1C	0	-0.62	2	2	+
C[C@]12CC[C@@H]3c4ccc(OC(=O)c5ccccc5)cc4CC[C@H]3[C@@H]1CC[C@@H]2O	-1	.	-2	9	+
CCSc1nc(-c2ccc(OC)cc2)cc(-c2ccccc2)c1C#N	-1	-0.85	-26	1	i
CCCCn1c(SCC(=O)Nc2cc(C(F)(F)F)ccc2Cl)nnc1C(CC)N(C)C (configuration not stated)	.	-0.42	12	2	+
